Our source for the IC50 values is ChEMBL document CHEMBL1127482 (J Med Chem, 1994).

Test [1] has as its target Integrin alpha-V/beta-5 (Homo sapiens, UniProt P06756+P18084). Kind of test: Binding affinity against integrin alpha V-beta5 in enzyme linked immunosorbent assay (ELISA). The class given is protein-complex assay. Put shortly: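 It is added to wells coated with human vitronectin in 0.1 M carbonate, pH 9.6, with 10-fold serial peptide dilutions for 3 h at room temperature. Detection uses rabbit anti-VnR, HRP anti-rabbit IgG and o-phenylenediamine/H2O2.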
(In general: ELISA stands for enzyme-linked immunosorbent assay.)

The species entered for test [2] is Homo sapiens. In words: Inhibition of 10 uM ADP induced platelet aggregation in human platelet rich citreated plasma (PRP). The class given is functional. Summed up: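 Aggregation is read as the increase in light transmission in an aggregometer, with platelets used within 3 h of collection. IC50 comes from regression of dose-response curves for inhibition of maximal aggregation, adjusted against a standard run in each experiment.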

Usually IC50 stands for the point on the concentration scale where inhibition reaches its midpoint. A low value points to higher potency.

*1 amine or outer side, *2 acyl side, *3 side chain or, on linkers, in order; H or OH if unused. Where a SMILES comes first, the peptide text is derived from it. Bridges are numbered along the chain shown (N, C = ends). X1 = O=C(CC1(S[*:2])CCCCC1)[*:1]; X4 = C[C@H](S[*:2])C(=O)[*:1]

Chain of Integrin alpha-V/beta-5 (P06756 31-889 limits assumed): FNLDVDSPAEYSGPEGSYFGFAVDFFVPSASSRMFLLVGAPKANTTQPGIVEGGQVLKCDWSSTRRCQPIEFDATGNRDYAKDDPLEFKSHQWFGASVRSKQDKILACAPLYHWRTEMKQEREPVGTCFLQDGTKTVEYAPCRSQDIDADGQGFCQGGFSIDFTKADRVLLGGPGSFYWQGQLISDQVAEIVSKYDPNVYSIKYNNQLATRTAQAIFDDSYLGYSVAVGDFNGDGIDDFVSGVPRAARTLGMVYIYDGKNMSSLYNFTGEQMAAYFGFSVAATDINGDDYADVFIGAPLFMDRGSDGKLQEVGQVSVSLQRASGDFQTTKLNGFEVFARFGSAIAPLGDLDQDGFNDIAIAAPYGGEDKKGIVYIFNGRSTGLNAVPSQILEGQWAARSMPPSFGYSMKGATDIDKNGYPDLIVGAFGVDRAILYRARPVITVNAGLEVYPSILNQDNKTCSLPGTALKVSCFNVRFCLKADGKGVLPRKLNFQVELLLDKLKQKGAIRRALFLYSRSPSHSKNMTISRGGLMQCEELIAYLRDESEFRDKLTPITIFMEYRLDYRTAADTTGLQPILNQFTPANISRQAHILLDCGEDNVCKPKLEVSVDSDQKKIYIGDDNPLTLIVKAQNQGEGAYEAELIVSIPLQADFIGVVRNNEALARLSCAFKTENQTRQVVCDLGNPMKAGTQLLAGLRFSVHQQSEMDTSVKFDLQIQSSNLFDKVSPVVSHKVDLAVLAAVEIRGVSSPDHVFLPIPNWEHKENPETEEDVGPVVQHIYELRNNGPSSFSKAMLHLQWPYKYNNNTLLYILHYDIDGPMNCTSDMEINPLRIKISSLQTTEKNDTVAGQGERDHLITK
Chain of Integrin alpha-V/beta-5 (P06756 891-1048 limits assumed): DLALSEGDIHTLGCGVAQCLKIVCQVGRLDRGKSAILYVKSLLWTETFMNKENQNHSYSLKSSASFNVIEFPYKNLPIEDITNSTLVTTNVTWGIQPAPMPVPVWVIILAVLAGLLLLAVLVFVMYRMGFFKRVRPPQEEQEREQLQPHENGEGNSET
Chain of Integrin alpha-V/beta-5 (P18084 24-799 limits assumed): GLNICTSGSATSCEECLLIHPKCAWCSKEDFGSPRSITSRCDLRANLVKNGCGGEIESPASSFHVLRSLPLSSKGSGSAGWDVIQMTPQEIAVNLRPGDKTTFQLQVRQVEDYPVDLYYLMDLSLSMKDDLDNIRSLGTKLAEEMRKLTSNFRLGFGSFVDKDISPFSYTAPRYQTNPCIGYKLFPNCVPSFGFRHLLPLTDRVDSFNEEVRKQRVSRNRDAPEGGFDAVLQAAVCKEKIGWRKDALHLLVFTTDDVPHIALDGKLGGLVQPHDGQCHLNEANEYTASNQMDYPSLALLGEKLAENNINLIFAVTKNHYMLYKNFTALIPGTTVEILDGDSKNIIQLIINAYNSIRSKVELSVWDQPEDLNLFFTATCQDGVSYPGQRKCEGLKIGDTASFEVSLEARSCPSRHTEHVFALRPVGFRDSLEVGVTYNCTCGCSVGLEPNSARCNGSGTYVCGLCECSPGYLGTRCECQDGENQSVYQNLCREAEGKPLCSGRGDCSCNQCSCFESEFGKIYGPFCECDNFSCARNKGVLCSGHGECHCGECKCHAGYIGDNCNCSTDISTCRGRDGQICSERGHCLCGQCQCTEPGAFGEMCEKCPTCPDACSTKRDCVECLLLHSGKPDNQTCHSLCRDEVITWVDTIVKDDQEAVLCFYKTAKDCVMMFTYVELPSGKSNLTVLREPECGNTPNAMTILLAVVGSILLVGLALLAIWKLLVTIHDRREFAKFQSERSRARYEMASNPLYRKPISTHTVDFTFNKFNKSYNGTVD

Consider `COc1ccc(C[C@@H]2NC(=O)[C@H](CC(=O)O)NC(=O)CNC(=O)[C@H](CCCNC(=N)N)NC(=O)[C@H](Cc3ccc(O)cc3)NC(=O)CNC(=O)[C@@H](NC(=O)[C@@H](N)CCCNC(=N)N)C3(CCCCC3)SSC[C@@H](C(=O)N[C@@H](CCCNC(=N)N)C(=O)O)NC(=O)[C@H](CCCNC(=N)N)NC2=O)cc1`, for which the IC50 in test [1] amounted to 8.8 µM; in test [2], 0.85 µM. In test [2], `COc1ccc(C[C@@H]2NC(=O)[C@H](CC(=O)O)NC(=O)CNC(=O)[C@H](CCCN=C(N)N)NC(=O)[C@@H](Cc3c[nH]cn3)NC(=O)CNC(=O)[C@@H](NC(=O)[C@@H](N)CCCN=C(N)N)C3(CCCCC3)SSC[C@@H](C(=O)N[C@@H](CCCN=C(N)N)C(=O)O)NC(=O)[C@H](CCCN=C(N)N)NC2=O)cc1` came in with a half-inhibitory concentration (IC50) of 0.4 µM. This lies in the sub-micromolar range. For the compound `COc1ccc(C[C@@H]2NC(=O)[C@H](CC(=O)O)NC(=O)CNC(=O)[C@H](CCCN=C(N)N)NC(=O)[C@H](Cc3c[nH]cn3)NC(=O)[C@H](CC(N)=O)NC(=O)[C@@H](NC(=O)[C@@H](N)CCCN=C(N)N)C3(CCCCC3)SSC[C@@H](C(=O)N[C@@H](CCCN=C(N)N)C(=O)O)NC(=O)[C@H](CCCN=C(N)N)NC2=O)cc1`, in test [2], the IC50 came out at 0.99 µM. Take `COc1ccc(C[C@@H]2NC(=O)[C@H](CC(=O)O)NC(=O)CNC(=O)[C@H](CCCN=C(N)N)NC(=O)[C@H](Cc3c[nH]cn3)NC(=O)[C@H](CC(=O)O)NC(=O)[C@@H](NC(=O)[C@@H](N)CCCN=C(N)N)C3(CCCCC3)SSC[C@@H](C(=O)N[C@@H](CCCN=C(N)N)C(=O)O)NC(=O)[C@H](CCCN=C(N)N)NC2=O)cc1`: the IC50 in test [1] stood at 7.2 µM; in test [2], 2.75 µM.

The compound `CC(C)[C@H]1NC(=O)[C@H](CC(=O)O)NC(=O)CNC(=O)[C@H](CCCN=C(N)N)NC(=O)[C@@H](Cc2c[nH]cn2)NC(=O)CNC(=O)[C@@H](N)CCC/N=C(/N)NC(=O)[C@H](N)C2(CCCCC2)SSC[C@@H](C(=O)N[C@@H](CCCN=C(N)N)C(=O)O)NC(=O)[C@H](CCCN=C(N)N)NC1=O` registered a concentration for half-maximal inhibition (IC50) in test [2] of 0.69 µM. This counts as sub-micromolar.

Take `COc1ccc(C[C@@H]2NC(=O)[C@H](CC(=O)O)NC(=O)CNC(=O)[C@H](CCCNC(=N)N)NC(=O)[C@@H]3CCCN3C(=O)[C@H](CC(N)=O)NC(=O)[C@@H](NC(C)=O)CSSC[C@@H](C(N)=O)NC(=O)[C@H](CCCNC(N)=O)NC2=O)cc1`: the concentration for half-maximal inhibition (IC50) in test [1] came out at 3.46 µM. That is a single-digit micromolar value.

In test [1], `COc1ccc(C[C@@H]2NC(=O)[C@H](CC(=O)O)NC(=O)CNC(=O)[C@H](CCCNC(=N)N)NC(=O)[C@@H]3CCCN3C(=O)[C@H](CC(N)=O)NC(=O)[C@@H](NC(C)=O)CSSC[C@@H](C(N)=O)NC(=O)[C@H](CCCN)NC2=O)cc1` gave an IC50 of 7.7 µM. Consider `NC(N)=NCCC[C@H](NC(=O)[C@@H]1CSSC2(CCCCC2)[C@H](NC(=O)[C@@H](N)CCCN=C(N)N)C(=O)NCC(=O)N[C@@H](Cc2c[nH]cn2)C(=O)N[C@@H](CCCN=C(N)N)C(=O)NCC(=O)N[C@@H](CC(=O)O)C(=O)N[C@@H](Cc2ccc(O)cc2)C(=O)N[C@@H](CCCN=C(N)N)C(=O)N1)C(=O)O`, for which 0.97 µM corresponded to half-maximal inhibition in test [2] (IC50). As to `COc1ccc(C[C@@H]2NC(=O)[C@H](CC(=O)O)NC(=O)CNC(=O)[C@H](CCCN=C(N)N)NC(=O)[C@H](Cc3c[nH]cn3)NC(=O)[C@H](CO)NC(=O)[C@@H](NC(=O)[C@@H](N)CCCN=C(N)N)C3(CCCCC3)SSC[C@@H](C(=O)N[C@@H](CCCN=C(N)N)C(=O)O)NC(=O)[C@H](CCCN=C(N)N)NC2=O)cc1`, the figures for the IC50 in test [1] and in test [2] were 6.6 µM and 0.95 µM, respectively. On to `COc1ccc(C[C@@H]2NC(=O)[C@H](CC(=O)O)NC(=O)CNC(=O)[C@H](CCCN=C(N)N)NC(=O)[C@@H]3CCCN3C(=O)[C@H](CC(N)=O)NC(=O)CCSSC[C@@H](C(N)=O)NC(=O)[C@H](CCCN=C(N)N)NC2=O)cc1`, for which the IC50 in test [1] came to 3 µM. This lies in the single-digit micromolar range. Compound `COc1ccc(C[C@@H]2NC(=O)[C@H](CC(=O)O)NC(=O)CNC(=O)[C@H](CCCNC(=N)N)NC(=O)[C@@H]3CCCN3C(=O)[C@H](CC(N)=O)NC(=O)[C@@H](NC(C)=O)CSSC[C@@H](C(N)=O)NC(=O)[C@H](C)NC2=O)cc1` registered an IC50 in test [1] of 8.85 µM. The compound `COc1ccc(C[C@@H]2NC(=O)[C@H](CC(=O)O)NC(=O)CNC(=O)[C@H](CCCNC(=N)N)NC(=O)[C@@H]3CCCN3C(=O)[C@H](CC(N)=O)NC(=O)[C@@H](NC(C)=O)CSSC[C@@H](C(N)=O)NC(=O)[C@H](CCC(=O)O)NC2=O)cc1` returned an IC50 in test [1] of 9.47 µM. This IC50 and that of the compound before are within 1.5-fold of each other. In test [1], `COc1ccc(C[C@@H]2NC(=O)[C@H](CC(=O)O)NC(=O)CNC(=O)[C@H](CCCN=C(N)N)NC(=O)[C@@H]3CCCN3C(=O)[C@H](CC(N)=O)NC(=O)[C@@H](NC(C)=O)C3(CCCCC3)SSC[C@@H](C(N)=O)NC(=O)[C@H](CCCN=C(N)N)NC2=O)cc1` [listing 1 of 2 here] returned an IC50 of 2.34 µM. As for `COc1ccc(C[C@@H]2NC(=O)[C@H](CC(=O)O)NC(=O)CNC(=O)[C@H](CCCN=C(N)N)NC(=O)[C@@H]3CCCN3C(=O)[C@H](CC(N)=O)NC(=O)[C@@H](NC(C)=O)C3(CCCCC3)SSC[C@@H](C(N)=O)NC(=O)[C@H](CCCN=C(N)N)NC2=O)cc1` [listing 2 of 2 here], the IC50 in test [2] worked out at 0.15 µM. Still for that read-out and setting: to `N=C(N)NCCC[C@H](NC(=O)[C@@H]1CSSC2(CCCCC2)[C@H](NC(=O)[C@@H](N)CCCNC(=N)N)C(=O)NCC(=O)N[C@@H](Cc2c[nH]cn2)C(=O)N[C@@H](CCCNC(=N)N)C(=O)NCC(=O)N[C@@H](CC(=O)O)C(=O)N[C@@H](CCc2ccccc2)C(=O)N[C@@H](CCCNC(=N)N)C(=O)N1)C(=O)O` belongs 0.6 µM.

`CC[C@H](C)[C@@H]1NC(=O)[C@@H](NC(=O)[C@@H](N)CCCN=C(N)N)C2(CCCCC2)SSC[C@@H](C(=O)N[C@@H](CCCN=C(N)N)C(=O)O)NC(=O)[C@H](CCCN=C(N)N)NC(=O)[C@H](Cc2ccc(OC)cc2)NC(=O)[C@H](CC(=O)O)NC(=O)CNC(=O)[C@H](CCCN=C(N)N)NC(=O)[C@H](Cc2c[nH]cn2)NC1=O` gave an IC50 in test [1] of 9.9 µM. This counts as single-digit micromolar. With `CCCCOc1ccc(C[C@@H]2NC(=O)[C@H](CC(=O)O)NC(=O)CNC(=O)[C@H](CCCNC(=N)N)NC(=O)[C@@H]3CCCN3C(=O)[C@H](CC(N)=O)NC(=O)[C@@H](NC(C)=O)CSSC[C@@H](C(N)=O)NC(=O)[C@H](CCCNC(=N)N)NC2=O)cc1`, the IC50 in test [1] was 10 µM; in test [2] it was 0.1 µM. For `COc1ccc(C[C@@H]2NC(=O)[C@H](CC(=O)O)NC(=O)CNC(=O)[C@H](CCCNC(=N)N)NC(=O)[C@@H]3CCCN3C(=O)CNC(=O)[C@@H](NC(=O)[C@@H](N)CCCNC(=N)N)C3(CCCCC3)SSC[C@@H](C(=O)N[C@@H](CCCNC(=N)N)C(=O)O)NC(=O)[C@H](CCCNC(=N)N)NC2=O)cc1`, the IC50 in test [1] worked out at 1.7 µM. Take `COc1ccc(C[C@@H]2NC(=O)[C@H](CC(=O)O)NC(=O)CNC(=O)[C@H](CCCNC(=N)N)NC(=O)[C@@H]3CCCN3C(=O)[C@H](CC(N)=O)NC(=O)[C@@H](NC(C)=O)CSSC[C@@H](C(N)=O)NC(=O)[C@H](CC(C)C)NC2=O)cc1`: the values for the IC50 in test [1] and in test [2] were 7.14 µM and 7.6 µM, respectively. `COc1ccc(C[C@@H]2NC(=O)[C@H](CC(=O)O)NC(=O)CNC(=O)[C@H](CCCNC(=N)N)NC(=O)[C@@H]3CCCN3C(=O)[C@H](CC(N)=O)NC(=O)[C@@H](NC(C)=O)CSSC[C@@H](C(N)=O)NC(=O)[C@H](CCCCN)NC2=O)cc1`: the IC50 in test [1] was 5.82 µM. As for `COc1ccc(C[C@@H]2NC(=O)[C@H](CC(=O)O)NC(=O)CNC(=O)[C@H](CCCNC(=N)N)NC(=O)[C@@H](Cc3ccc(O)cc3)NC(=O)CNC(=O)[C@@H](NC(=O)[C@@H](N)CCCNC(=N)N)C3(CCCCC3)SSC[C@@H](C(=O)N[C@@H](CCCNC(=N)N)C(=O)O)NC(=O)[C@H](CCCNC(=N)N)NC2=O)cc1`, the figures for the IC50 in test [1] and in test [2] were 10 µM and 0.52 µM, respectively. In test [2], `CCCCOc1ccc(C[C@@H]2NC(=O)[C@H](CC(=O)O)NC(=O)CNC(=O)[C@H](CCCN=C(N)N)NC(=O)[C@@H]3CCCN3C(=O)[C@H]([C@@H](C)CC)NC(=O)[C@@H](NC(C)=O)CSSC[C@@H](C(N)=O)NC(=O)[C@H](CCCN=C(N)N)NC2=O)cc1` registered an IC50 of 0.48 µM. `COc1ccc(C[C@@H]2NC(=O)[C@H](CC(=O)O)NC(=O)CNC(=O)[C@H](CCCCN)NC(=O)[C@@H]3CCCN3C(=O)[C@H](CC(N)=O)NC(=O)[C@@H](NC(C)=O)CSSC[C@@H](C(N)=O)NC(=O)[C@H](CCCN=C(N)N)NC2=O)cc1`: the IC50 in test [2] turned out to be 0.7 µM. In the case of `CC[C@H](C)[C@@H]1NC(=O)[C@@H](NC(C)=O)CSSC[C@@H](C(N)=O)NC(=O)[C@H](CCCN=C(N)N)NC(=O)[C@H](Cc2ccc(O)cc2)NC(=O)[C@H](CC(=O)O)NC(=O)CNC(=O)[C@H](CCCN=C(N)N)NC(=O)[C@@H]2CCCN2C1=O` (Ac-CIPRGDYRC-NH2; disulfide 1-9), 0.33 µM corresponded to half-maximal inhibition in test [2] (IC50).

Regarding `COc1ccc(C[C@@H]2NC(=O)[C@H](CC(=O)O)NC(=O)CNC(=O)[C@H](CCCN=C(N)N)NC(=O)[C@@H]3CCCN3C(=O)[C@H](CC(N)=O)NC(=O)CC3(CCCCC3)SSC[C@@H](C(N)=O)NC(=O)[C@H](CCCN=C(N)N)NC2=O)cc1` (NPRGDY(Me)RC-NH2; linker N-8 via X1), the IC50 in test [1] stood at 4.9 µM; in test [2], 0.17 µM. The compound `COc1ccc(C[C@@H]2NC(=O)[C@H](CC(=O)O)NC(=O)CNC(=O)[C@H](CCCN=C(N)N)NC(=O)[C@@H]3CCCN3C(=O)[C@H](CC(N)=O)NC(=O)[C@H](C)SSC[C@@H](C(N)=O)NC(=O)[C@H](CCCN=C(N)N)NC2=O)cc1` (NPRGDY(Me)RC-NH2; linker N-8 via X4) came in with an IC50 in test [2] of 0.17 µM. This lies in the sub-micromolar range. Turning to `CC(C)C[C@@H]1NC(=O)[C@H](CC(=O)O)NC(=O)CNC(=O)[C@H](CCCNC(=N)N)NC(=O)[C@H](Cc2c[nH]cn2)NC(=O)CNC(=O)[C@H](NC(=O)CN)C(C)(C)SSC[C@@H](C(=O)N[C@@H](C)C(=O)O)NC(=O)[C@H](CCCNC(=N)N)NC1=O` (stereo in doubt; 1), the IC50 in test [1] turned out to be 8.26 µM.
